From ChEMBL document CHEMBL1154183, “Structure-based optimization of potent and selective inhibitors of the tyrosine kinase erythropoietin producing human hepatocellular carcinoma receptor B4 (EphB4)” (J Med Chem, 2009) come the findings set out here.

Structures are written as SMILES.

The term IC50 denotes the concentration that inhibits the measured activity by half.

For experiment [1], the target named is Ribosomal protein S6 kinase alpha-1 (Homo sapiens) (UniProt Q15418). Put plainly: Inhibition of RSK1 assessed as remaining enzyme activity at 3 uM relative to DMSO.
The nature of experiment [2]: Inhibition of AMPK assessed as remaining enzyme activity at 3 uM relative to DMSO. A digest of the protocol:
(§1)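 Panel assay run robotically at room temperature for 30 min with 10 mM magnesium acetate and [γ-33P]ATP (800 cpm/pmol) at 5, 20 or 50 μM, chosen per kinase to be at or below its ATP Km. Reactions were started with MgATP, stopped with orthophosphoric acid and spotted on P81 filters. Activity is the mean of duplicates at a single inhibitor concentration, as % of DMSO control.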

Experiment [3] has as its target Protein kinase C zeta type (Homo sapiens) (UniProt Q05513). In words: Inhibition of PKCzeta assessed as remaining enzyme activity at 3 uM relative to DMSO.
Experiment [4] in a line: Inhibition of Aurora assessed as remaining enzyme activity at 3 uM relative to DMSO. A digest of the protocol:
as §1

Experiment [5] addresses Maternal embryonic leucine zipper kinase (Homo sapiens) (UniProt Q14680). In words: Inhibition of MELK assessed as remaining enzyme activity at 3 uM relative to DMSO. Summed up: (§2)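 Radiometric kinase assay run robotically at room temperature for 30 min. Contained 10 mM magnesium acetate and [γ-33P]ATP (800 cpm/pmol) at 5, 20 or 50 μM, chosen per kinase to be at or below its ATP Km. Reactions were started with MgATP, stopped with orthophosphoric acid and spotted onto P81 filters. Result is mean % activity of duplicates at one inhibitor concentration versus DMSO control.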

Experiment [6] can be described thus: Inhibition of PHK assessed as remaining enzyme activity at 3 uM relative to DMSO. Summed up:
as §2

For experiment [7], the target named is Protein kinase C alpha type (Homo sapiens) (UniProt P17252). In words: Inhibition of PKCalpha assessed as remaining enzyme activity at 3 uM relative to DMSO.
A short description of experiment [8]: Inhibition of PKA assessed as remaining enzyme activity at 3 uM relative to DMSO. Summed up: as §2
For experiment [9], the target named is Glycogen synthase kinase-3 beta (Homo sapiens) (UniProt P49841). In words: Inhibition of GSK3-beta assessed as remaining enzyme activity at 3 uM relative to DMSO. A digest of the protocol: (§3)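 Dundee kinase panel, radiometric: [γ-33P]ATP (800 cpm/pmol) at 5, 20 or 50 μM, at or below each kinase's ATP Km; 10 mM magnesium acetate; robotic, room temperature, 30 min. Reactions started with MgATP, stopped with orthophosphoric acid, spotted onto P81 filters. Inhibitor tested at a single concentration; mean % activity of duplicates relative to DMSO control.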

Experiment [10] addresses Serine/threonine-protein kinase 26 (Homo sapiens) (UniProt Q9P289). Put plainly: Inhibition of MST4 assessed as remaining enzyme activity at 3 uM relative to DMSO. Summed up: as §2
For experiment [11], the target named is MAP/microtubule affinity-regulating kinase 3 (Homo sapiens) (UniProt P27448). Put plainly: Inhibition of MARK3 assessed as remaining enzyme activity at 3 uM relative to DMSO. A digest of the protocol:
as §2

Experiment [12] addresses Mitogen-activated protein kinase 8 (Homo sapiens) (UniProt P45983). In words: Inhibition of JNK1 assessed as remaining enzyme activity at 1 uM relative to DMSO. A digest of the protocol:
(§4)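 Radiometric kinase assay run robotically at room temperature for 30 min, linear in time and enzyme. Conditions: 10 mM magnesium acetate, [γ-33P]ATP (800 cpm/pmol) at 5, 20 or 50 μM per kinase, at or below its ATP Km. Started with MgATP and stopped with orthophosphoric acid, then spotted on P81 filters. Reported as mean % activity of duplicates versus DMSO controls.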

For experiment [13], the target named is Platelet-derived growth factor receptor alpha (Homo sapiens) (UniProt P16234). Put plainly: Binding affinity to PDGFRA assessed as percentage of kinase remaining bound to the bead at 1 uM by T7 phage display based binding assay. A digest of the protocol:
(§5)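 Competition binding assay run by a contract lab. Each kinase was expressed as a fusion to T7 phage, full-length for small kinases and catalytic domain for large ones. Phage were mixed with an immobilized known kinase inhibitor on streptavidin magnetic beads and with test compound at a single 1 μM. Kinase/phage still bound to the beads was quantified by qPCR and expressed as % of DMSO control.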

The target in experiment [14] is Mitogen-activated protein kinase 11 (Homo sapiens) (UniProt Q15759). In words: Inhibition of p38beta assessed as remaining enzyme activity at 1 uM relative to DMSO.
Mitogen-activated protein kinase 11 (Homo sapiens), sequence (Q15759 whole entry): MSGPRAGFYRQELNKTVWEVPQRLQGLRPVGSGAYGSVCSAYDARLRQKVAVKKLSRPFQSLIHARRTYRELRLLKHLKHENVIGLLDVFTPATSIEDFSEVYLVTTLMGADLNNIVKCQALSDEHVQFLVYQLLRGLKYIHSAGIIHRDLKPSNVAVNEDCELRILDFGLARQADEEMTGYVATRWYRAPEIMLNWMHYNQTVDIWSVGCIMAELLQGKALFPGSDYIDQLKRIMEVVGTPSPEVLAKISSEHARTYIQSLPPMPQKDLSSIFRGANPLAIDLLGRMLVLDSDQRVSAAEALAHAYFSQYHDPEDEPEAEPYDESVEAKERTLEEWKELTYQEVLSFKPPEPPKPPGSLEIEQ
Experiment [15] addresses Serine/threonine-protein kinase Chk1 (Homo sapiens) (UniProt O14757). In words: Inhibition of CHK1 assessed as remaining enzyme activity at 1 uM relative to DMSO. A digest of the protocol: as §4
The target of experiment [16] is Inhibitor of nuclear factor kappa-B kinase subunit beta (Homo sapiens) (UniProt O14920). Put plainly: Inhibition of IKK-beta assessed as remaining enzyme activity at 1 uM relative to DMSO. Summed up:
as §4

The target of experiment [17] is Serine/threonine-protein kinase 32B (Homo sapiens) (UniProt Q9NY57). In words: Binding affinity to YANK2 assessed as percentage of kinase remaining bound to the bead at 1 uM by T7 phage display based binding assay. A digest of the protocol:
as §5

Experiment [18] addresses SRSF protein kinase 1 (Homo sapiens) (UniProt Q96SB4). Put plainly: Inhibition of SRPK1 assessed as remaining enzyme activity at 1 uM relative to DMSO.
Experiment [19] concerns the target Tyrosine-protein kinase Lyn (Homo sapiens) (UniProt P07948). Put plainly: Binding affinity to LYN assessed as percentage of kinase remaining bound to the bead at 1 uM by T7 phage display based binding assay. Summed up:
as §5

In experiment [20] the target is MAP kinase-activated protein kinase 2 (Homo sapiens) (UniProt P49137). Put plainly: Inhibition of MAPKAPK2 assessed as remaining enzyme activity at 1 uM relative to DMSO. A digest of the protocol:
as §2

Experiment [21] concerns the target Discoidin domain-containing receptor 2 (Homo sapiens) (UniProt Q16832). Put plainly: Binding affinity to DDR2 assessed as percentage of kinase remaining bound to the bead at 1 uM by T7 phage display based binding assay. Summed up: as §5
Experiment [22] addresses Fibroblast growth factor receptor 1 (Homo sapiens) (UniProt P11362). In words: Inhibition of FGF-R1 assessed as remaining enzyme activity at 1 uM relative to DMSO. A digest of the protocol:
as §3

Experiment [23] deals with Ephrin type-A receptor 3 (Homo sapiens, UniProt P29320). Put plainly: Inhibition of EphA3 by [gamma33-P]ATP based assay. A digest of the protocol: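 Radiometric [γ-33P]ATP kinase assay against Eph kinases, following a protocol similar to the Mg-acetate/MgATP filter-binding method.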
Experiment [24] deals with Dual specificity testis-specific protein kinase 1 (Homo sapiens) (UniProt Q15569). In words: Binding affinity to TESK1 assessed as percentage of kinase remaining bound to the bead at 1 uM by T7 phage display based binding assay. A digest of the protocol: as §5
The target of experiment [25] is Interleukin-1 receptor-associated kinase 4 (Homo sapiens) (UniProt Q9NWZ3). In words: Inhibition of IRAK4 assessed as remaining enzyme activity at 1 uM relative to DMSO. Summed up:
as §3

For experiment [26], the target named is Mitogen-activated protein kinase 3 (Homo sapiens) (UniProt P27361). In words: Inhibition of ERK1 assessed as remaining enzyme activity at 1 uM relative to DMSO. Summed up: as §4
For experiment [27], the target named is Serine/threonine-protein kinase PAK 4 (Homo sapiens) (UniProt O96013). In words: Inhibition of PAK4 assessed as remaining enzyme activity at 1 uM relative to DMSO. Summed up: as §2
Experiment [28] deals with Protein kinase C alpha type (Homo sapiens) (UniProt P17252). Put plainly: Inhibition of PKCalpha assessed as remaining enzyme activity at 1 uM relative to DMSO.

MAP kinase-activated protein kinase 2 (Homo sapiens), sequence (P49137 whole entry, looked up): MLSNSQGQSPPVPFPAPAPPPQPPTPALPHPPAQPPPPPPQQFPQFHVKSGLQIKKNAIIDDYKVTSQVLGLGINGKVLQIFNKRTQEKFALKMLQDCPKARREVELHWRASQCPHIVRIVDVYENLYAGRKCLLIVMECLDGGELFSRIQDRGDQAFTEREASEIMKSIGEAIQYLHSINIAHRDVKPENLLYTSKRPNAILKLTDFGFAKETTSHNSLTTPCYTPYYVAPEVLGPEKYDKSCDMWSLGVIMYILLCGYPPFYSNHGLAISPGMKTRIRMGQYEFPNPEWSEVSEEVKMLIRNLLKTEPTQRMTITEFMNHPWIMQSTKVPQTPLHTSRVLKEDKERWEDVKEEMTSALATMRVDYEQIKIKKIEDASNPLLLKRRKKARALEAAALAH
Interleukin-1 receptor-associated kinase 4 (Homo sapiens), sequence (Q9NWZ3 whole entry): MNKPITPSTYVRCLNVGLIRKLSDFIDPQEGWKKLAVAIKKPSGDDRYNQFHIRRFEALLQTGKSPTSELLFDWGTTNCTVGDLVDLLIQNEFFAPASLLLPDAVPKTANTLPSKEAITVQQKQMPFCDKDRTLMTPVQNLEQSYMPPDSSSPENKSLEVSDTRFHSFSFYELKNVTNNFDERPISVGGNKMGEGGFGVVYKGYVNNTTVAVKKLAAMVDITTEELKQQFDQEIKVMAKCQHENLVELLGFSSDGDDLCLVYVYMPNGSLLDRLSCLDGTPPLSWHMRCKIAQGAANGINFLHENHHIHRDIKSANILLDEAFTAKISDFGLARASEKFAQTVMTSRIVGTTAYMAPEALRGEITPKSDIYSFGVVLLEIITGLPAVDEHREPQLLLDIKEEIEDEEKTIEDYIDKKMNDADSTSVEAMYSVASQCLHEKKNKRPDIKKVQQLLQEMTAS
Protein kinase C zeta type (Homo sapiens), sequence (Q05513 whole entry): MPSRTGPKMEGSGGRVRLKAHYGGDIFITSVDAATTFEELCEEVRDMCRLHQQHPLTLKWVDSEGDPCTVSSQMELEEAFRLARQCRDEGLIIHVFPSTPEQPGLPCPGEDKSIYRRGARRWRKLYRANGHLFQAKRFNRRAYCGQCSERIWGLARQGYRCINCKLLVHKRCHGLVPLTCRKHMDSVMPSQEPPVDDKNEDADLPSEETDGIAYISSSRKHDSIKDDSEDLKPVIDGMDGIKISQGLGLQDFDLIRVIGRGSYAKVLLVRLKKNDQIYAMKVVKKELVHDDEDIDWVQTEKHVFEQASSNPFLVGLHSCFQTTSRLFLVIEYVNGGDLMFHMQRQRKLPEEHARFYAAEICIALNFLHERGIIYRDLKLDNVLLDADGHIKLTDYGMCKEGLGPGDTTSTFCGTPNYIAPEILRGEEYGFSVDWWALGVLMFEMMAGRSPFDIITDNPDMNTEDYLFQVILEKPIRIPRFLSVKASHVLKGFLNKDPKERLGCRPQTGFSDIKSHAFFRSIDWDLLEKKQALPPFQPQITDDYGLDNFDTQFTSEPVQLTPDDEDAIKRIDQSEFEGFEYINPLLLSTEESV
Platelet-derived growth factor receptor alpha (Homo sapiens), sequence (P16234 whole entry, the tested form may be a part): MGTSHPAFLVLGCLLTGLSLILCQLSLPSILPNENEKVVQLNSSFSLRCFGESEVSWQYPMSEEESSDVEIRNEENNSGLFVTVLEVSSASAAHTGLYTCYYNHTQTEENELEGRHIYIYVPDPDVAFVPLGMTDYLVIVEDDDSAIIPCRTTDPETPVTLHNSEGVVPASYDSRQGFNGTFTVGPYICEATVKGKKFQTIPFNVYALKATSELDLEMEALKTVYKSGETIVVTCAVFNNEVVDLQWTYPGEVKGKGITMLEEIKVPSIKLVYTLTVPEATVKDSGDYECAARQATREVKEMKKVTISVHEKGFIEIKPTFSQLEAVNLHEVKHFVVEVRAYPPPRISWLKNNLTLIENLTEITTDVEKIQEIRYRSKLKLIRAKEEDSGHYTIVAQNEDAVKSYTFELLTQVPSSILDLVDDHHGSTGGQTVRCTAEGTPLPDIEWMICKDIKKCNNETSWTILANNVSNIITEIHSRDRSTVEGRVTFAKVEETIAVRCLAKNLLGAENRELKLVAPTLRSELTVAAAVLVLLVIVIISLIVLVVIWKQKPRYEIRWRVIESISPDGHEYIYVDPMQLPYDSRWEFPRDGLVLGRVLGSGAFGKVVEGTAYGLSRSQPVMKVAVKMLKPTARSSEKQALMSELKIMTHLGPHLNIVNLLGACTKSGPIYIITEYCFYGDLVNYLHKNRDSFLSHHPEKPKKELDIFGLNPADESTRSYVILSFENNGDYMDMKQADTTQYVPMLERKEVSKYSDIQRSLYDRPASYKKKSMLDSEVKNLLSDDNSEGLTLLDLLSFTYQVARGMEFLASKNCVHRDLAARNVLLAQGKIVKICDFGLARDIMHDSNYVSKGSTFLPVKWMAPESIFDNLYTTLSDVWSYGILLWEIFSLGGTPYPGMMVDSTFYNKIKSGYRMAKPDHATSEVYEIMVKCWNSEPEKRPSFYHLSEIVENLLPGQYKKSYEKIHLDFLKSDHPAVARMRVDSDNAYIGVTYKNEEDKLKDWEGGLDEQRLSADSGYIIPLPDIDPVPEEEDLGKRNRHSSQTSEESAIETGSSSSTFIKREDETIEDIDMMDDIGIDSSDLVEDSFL
Discoidin domain-containing receptor 2 (Homo sapiens), sequence (Q16832 whole entry, the tested form may be a part): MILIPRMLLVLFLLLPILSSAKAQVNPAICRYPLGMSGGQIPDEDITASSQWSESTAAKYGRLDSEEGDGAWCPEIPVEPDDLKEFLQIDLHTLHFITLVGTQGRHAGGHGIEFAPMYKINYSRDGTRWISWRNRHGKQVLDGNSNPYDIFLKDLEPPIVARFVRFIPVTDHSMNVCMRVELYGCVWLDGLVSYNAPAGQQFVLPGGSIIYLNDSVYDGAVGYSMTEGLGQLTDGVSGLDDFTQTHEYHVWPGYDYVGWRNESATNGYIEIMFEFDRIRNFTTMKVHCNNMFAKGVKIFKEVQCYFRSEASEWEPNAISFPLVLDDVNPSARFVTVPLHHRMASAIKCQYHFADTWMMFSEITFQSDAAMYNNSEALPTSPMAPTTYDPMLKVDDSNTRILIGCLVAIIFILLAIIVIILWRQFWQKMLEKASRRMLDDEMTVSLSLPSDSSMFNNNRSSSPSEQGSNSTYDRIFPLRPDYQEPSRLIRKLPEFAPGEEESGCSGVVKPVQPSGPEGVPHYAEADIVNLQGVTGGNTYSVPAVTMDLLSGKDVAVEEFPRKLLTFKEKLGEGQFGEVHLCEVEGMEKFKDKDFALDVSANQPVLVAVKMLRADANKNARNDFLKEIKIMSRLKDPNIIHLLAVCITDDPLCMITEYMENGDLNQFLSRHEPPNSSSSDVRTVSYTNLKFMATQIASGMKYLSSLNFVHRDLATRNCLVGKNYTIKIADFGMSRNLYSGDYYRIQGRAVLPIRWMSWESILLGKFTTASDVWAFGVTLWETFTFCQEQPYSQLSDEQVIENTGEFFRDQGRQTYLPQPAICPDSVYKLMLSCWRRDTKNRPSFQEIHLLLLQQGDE
Mitogen-activated protein kinase 8 (Homo sapiens), sequence (P45983 whole entry): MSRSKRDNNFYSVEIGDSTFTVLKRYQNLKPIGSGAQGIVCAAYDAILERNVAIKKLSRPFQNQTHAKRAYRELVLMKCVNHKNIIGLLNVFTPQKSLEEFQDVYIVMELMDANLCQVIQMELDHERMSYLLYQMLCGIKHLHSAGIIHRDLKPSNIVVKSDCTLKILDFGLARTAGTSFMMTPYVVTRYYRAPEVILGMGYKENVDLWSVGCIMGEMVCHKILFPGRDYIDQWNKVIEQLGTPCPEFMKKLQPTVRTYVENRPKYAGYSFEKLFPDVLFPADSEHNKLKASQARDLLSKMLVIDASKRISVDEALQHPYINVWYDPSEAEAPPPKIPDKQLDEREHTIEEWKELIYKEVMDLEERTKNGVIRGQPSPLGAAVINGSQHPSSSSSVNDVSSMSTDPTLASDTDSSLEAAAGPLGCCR

For `COc1ccccc1-n1c(-c2ccccc2C)cn2c3c(=O)[nH]c(=O)n(C)c3nc12`, the Activity in [1] is 83%; in experiment [2], 92%; in [3], 98%; in experiment [4], 104%; in experiment [5], 89%; in experiment [6] it was 92%. Also, the Activity in [7] was determined as 97%; in experiment [8], 92%; in [9], 102%; in experiment [10], 83%; in experiment [11], 111%.

As for `COc1ccccc1-n1c(-c2cc(O)ccc2C)cn2c3c(=O)[nH]c(=O)n(C)c3nc12`, the Activity stood at 96% in experiment [12]; 84% in [13]; 83% in [14]; 95% in [15]; 86% in [16]; 89% in [17]. For the same compound, the Activity was 94% in experiment [18]; 0.4% in experiment [19]; 90% in experiment [20]; 21% in [21]; 62% in [22]; 9.8% in experiment [24]. In addition, the Activity in experiment [25] was 82%; in experiment [26] it was 96%; in experiment [27], 102%; in experiment [28], 92%. In [23], this compound yielded an IC50 of 40 nM.
